Publication PMC8892090 (Bioactive Materials, 2021)

How the values were obtained:
[1] = system: 786-O (Renal Cell Carcinoma, RCC) xenograft mice; test: In vivo fluorescence imaging and biodistribution, 786-O xenograft
Method in brief: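 Mice received 5 × 10⁶ 786-O cells in PBS subcutaneously in the right hind. At tumour volumes of about 200 mm³, test compound (200 μM, 200 μL) was given intravenously. Whole-body NIR fluorescence was imaged on a Maestro IVIS at 1, 2, 4, 8, 12, 24, 48 and 72 h. Tumour, heart, liver, spleen, lung and kidney were imaged ex vivo at 24 h, and tumour tissue was examined by Bio-TEM. n = 3.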

786-O cells [2] = test: In vitro photostability under NIR laser irradiation; format: cell-based; conditions: for photobleaching of Cy: 20 μM, co-incubated with 786-O cells 4 h at 37 °C, NIR laser irradiation for 40 min (up to 3.60 kJ/cm^2), IVIS
Method in brief: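 786-O cells were seeded at 5 × 10³ per well and allowed to adhere overnight. They were incubated with test compound (20 μM) for 4 h at 37 °C to allow self-assembly. Cells were then irradiated with a near-infrared laser, with fluorescence recorded at 0–40 min in 5 min steps. Three independent repeats.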

HepG2 cells = test: Cytotoxicity assay; format: cell-based; conditions: 24 h, series of concentrations, DMSO less than 1%, mean ± SD n = 3 (Fig. S16)
Method in brief: (§1)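 Cells were seeded at 5 × 10³ per well in 96-well plates and allowed to adhere overnight. Test compound was serially diluted from a concentrated DMSO stock, keeping final DMSO below 1%, and incubated 24 h. Viability (%) = (As − Ab)/(Ac − Ab) × 100, using sample, blank and control wells. Three independent repeats.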

786-O cells [3] = test: Cytotoxicity assay; format: cell-based; conditions: 24 h, series of concentrations, DMSO less than 1% (Fig. 3j)
Method in brief: as §1

[4] = Circular dichroism spectroscopy; format: physicochemical; conditions: 10 μM, deionized water, room temperature (Fig. 2c)
Method in brief: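 Samples at 10 μM were scanned on a CD spectrometer at room temperature. Scan speed was 1200 nm min⁻¹ at 1 nm resolution, and the solution background was subtracted to correct spectra. Three independent repeats.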

healthy mice = format: in vivo; conditions: 200 μL, n = 4
MMP-2 = molecular target: T1, MMP-2 (Homo sapiens, UniProt P08253); test: MMP-2 enzyme responsiveness; format: biochemical; conditions: incubated with MMP-2, new peaks for SSGGPLG and R-M1 (Fig. S7)
T1 sequence (P08253 110-660): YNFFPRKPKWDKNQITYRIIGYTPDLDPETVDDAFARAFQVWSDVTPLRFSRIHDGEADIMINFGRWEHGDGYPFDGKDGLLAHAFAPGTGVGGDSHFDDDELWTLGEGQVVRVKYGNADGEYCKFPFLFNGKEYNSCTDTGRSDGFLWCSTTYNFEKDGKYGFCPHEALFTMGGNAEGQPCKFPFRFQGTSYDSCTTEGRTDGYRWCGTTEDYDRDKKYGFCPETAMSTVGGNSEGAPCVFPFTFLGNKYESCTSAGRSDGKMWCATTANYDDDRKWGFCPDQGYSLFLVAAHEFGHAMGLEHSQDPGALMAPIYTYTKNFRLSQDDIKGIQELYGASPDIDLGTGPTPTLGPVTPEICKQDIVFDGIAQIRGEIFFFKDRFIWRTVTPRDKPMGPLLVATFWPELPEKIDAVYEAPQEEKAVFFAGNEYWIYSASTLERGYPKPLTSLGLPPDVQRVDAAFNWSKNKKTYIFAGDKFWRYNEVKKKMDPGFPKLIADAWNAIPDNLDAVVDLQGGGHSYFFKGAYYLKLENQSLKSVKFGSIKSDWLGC

786-O cells [5] = test: Cellular imaging; format: cell-based; conditions: 20 μM, 15 min, 37 °C (Fig. 3e, S14)
Method in brief: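 Integrin αvβ3-overexpressing 786-O cells were seeded at 2 × 10⁵ cells on confocal dishes and allowed to adhere overnight. They were then exposed to test compound at 20 μM for 15 min. For time-dependent monitoring, cells were washed with PBS and the medium replaced. Imaging used a 40× objective, with fluorescence intensity quantified from images. Three independent repeats.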

[6] = ThT and ANS fluorescent probe assay of β-sheet formation; format: physicochemical; conditions: compared with M1 and M2 group (Fig. S10)
[7] = Transmission electron microscopy of self-assembled nanofibers; format: physicochemical; conditions: 50 μM in acetonitrile: H2O = 2:3 mixed solution for 1 week (Fig. 2e, S11)
Method in brief: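 Samples were dissolved in acetonitrile:H₂O 2:3 and stored 7 d to self-assemble fully. Then 10 μL was placed on carbon-coated copper grids and the excess blotted with filter paper after 5 min before TEM. Three independent repeats.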

[8] = Critical aggregation concentration with fluorescence probe ANS; format: physicochemical; conditions: fluorescence probe ANS (Fig. S8)
[9] = 200 μM, 1 d, 7 d and 14 d post-injection

Row | Substance | course of fluorescence at the tumor site ([1]; 786-O xenograft, intravenous, 200 μM, 200 μL, imaged 1-72 h, n = 3) | photobleaching of Cy (786-O cells [2]) [%] | impact on cell viability of HepG2 (HepG2 cells) | impact on cell viability of 786-O (786-O cells [3]) | secondary structure by CD spectrum [4] | nanofibrous structures on tumor cells (Bio-TEM) ([1]; after administration of M1 200 μM, 200 μL (Fig. 4e)) | fluorescence at the tumor site within 1 h, M1 versus M2 ([1]; intravenous, 200 μM, 200 μL, n = 3) | liver function index (ALT, AST, ALP, TP, ALB, GLOB) versus PBS (healthy mice; [9]) | renal function indicators (BUN, CRE) versus PBS (healthy mice; [9]) | histology (H&E) of major organs versus PBS (healthy mice; intravenous 200 μM, 1 d post-injection) | decrease of photodegradation rate of Cy versus M2 (786-O cells [2]; same as photobleaching test, M1 against M2) [%] | HPLC peak of intact M1 after incubation with MMP-2 (MMP-2) | cellular distribution by confocal imaging (786-O cells [5]) | fluorescence intensity of ThT and ANS probes (β-sheet formation) [6] | diameter of self-assembled nanofibers (TEM) [7] [nm] | critical aggregation concentration (CAC) to form nanofibers [8] [µM]
1 | SSGGPGLGYLKLVFFGC(Cy)GRGD [M2] | quickly decreased after 4 h and nearly vanished at 72 h | 81 | no impact | no impact | random coiled secondary structure | – | – | – | – | – | – | – | – | – | – | –
2 | SSGGPLGYLGKLVFFGC(Cy)GRGD [M1] | – | 55 | no impact | no impact | random coiled secondary structure | clearly observed | approximately identical fluorescence | no noticeable difference | no noticeable difference | no histological differences | 26 | vanished | distributed on the membrane of 786-O cells | – | – | –
3 | YLGKLVFFGC(Cy)GRGD [R-M1] | – | – | – | – | β-sheet structure | – | – | – | – | – | – | – | – | obviously increased | 13.4 ± 3.1 | 4.4
